ChEMBL document CHEMBL5661974, “Pharmacologic characterization of a potent inhibitor of class I phosphatidylinositide 3-kinases” (Cancer Res, 2007)
Active and inactive are the calls of the source. No cut-off for these calls is given here.

Key:
[1] = Tmax in BALB/C mouse kidney at 2.5 mg/kg, iv by LC-MS/MS analysis; assay type: ADME, organism-based
In short: (§1)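 Female BALB/c mice, 6–8 weeks old, given 2.5 mg/kg i.v. in 10% DMSO, 0.5% Tween 20 in saline. Plasma came from serial bleeds; tissues were homogenized in 2 or 3 volumes PBS. Samples were methanol-precipitated with an analogue internal standard, then LC-MS/MS by multiple reaction monitoring against an 8-point external calibration of 2–20,000 nmol/L. Parameters came from WinNonlin noncompartmental analysis, model 201 for plasma and model 200 for tissues.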

[2] = system: MDA-MB-468; assay: Antiproliferative activity against human MDA-MB-468 cells harboring PTEN deletion assessed as cell growth inhibition incubated for 96 hrs by SRB assay; assay type: functional
[3] = Cmax in BALB/C mouse kidney at 2.5 mg/kg, iv by LC-MS/MS analysis; assay type: ADME, organism-based; in short: as §1
[4] = Half life in BALB/C mouse spleen at 2.5 mg/kg, iv by LC-MS/MS analysis; assay type: ADME, organism-based; in short: as §1
[5] = system: PC-3; assay: Antitumor activity against PTEN null human PC-3 cells xenografted male Ncr model assessed as T/C at 30 mg/kg, ip administered twice a daily for 14 days relative to control; assay type: functional; conditions: time 14 day
[6] = system: HCT-116; assay: Antitumor activity against PIK3CA mutant human HCT-116 cells xenografted female Ncr model assessed as body weight loss at 30 mg/kg, ip administered once a daily for 14 days relative to control; conditions: time 14 day
[7] = system: IGROV-1; assay: Antiproliferative activity against human IGROV-1 cells harboring PI3KCA/PTEN mutant assessed as cell growth inhibition incubated for 96 hrs by SRB assay; assay type: functional
[8] = Half life in BALB/C mouse kidney at 2.5 mg/kg, iv by LC-MS/MS analysis; assay type: ADME, organism-based; in short: as §1
[9] = system: PC-3; assay: Antiproliferative activity against human PC-3 cells harboring PTEN deletion assessed as cell growth inhibition incubated for 96 hrs by SRB assay; assay type: functional
[10] = system: U-87 MG; assay: Inhibition of recombinant PI3K in human U-87MG cells assessed as phosphorylation of AKT at Thr308 at 5 times of GI50 concentration within 15 mins treatment by immunoblot analysis; assay type: cell-based
[11] = Cmax in BALB/C mouse plasma at 50 mg/kg, ip by LC-MS/MS analysis; assay type: ADME, organism-based; conditions: in vivo
In short: (§2)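 Female BALB/c mice, 6–8 weeks old, dosed i.p. at 50 mg/kg in 20% […] β-cyclodextrin in saline, 0.1 mL/10 g. Serial blood samples; plasma was methanol-precipitated with an analogue internal standard. LC-MS/MS multiple reaction monitoring, external calibration 2–20,000 nmol/L. Noncompartmental analysis, model 200.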

[12] = Antitumor activity against PIK3CA mutant human […] cells xenografted female Ncr model assessed as T/C at 100 mg/kg, ip administered twice a daily for 16 days relative to control; assay type: functional; conditions: time 16 day
[13] = Tmax in BALB/C mouse liver at 2.5 mg/kg, iv by LC-MS/MS analysis; assay type: ADME, organism-based; in short: as §1
[14] = system: HCT-116; assay: Antitumor activity against PIK3CA mutant human HCT-116 cells xenografted female Ncr model assessed as T/C at 30 mg/kg, ip administered twice a daily for 14 days relative to control; assay type: functional; conditions: time 14 day
[15] = Cmax in BALB/C mouse plasma at 2.5 mg/kg, iv by LC-MS/MS analysis; assay type: ADME, organism-based; in short: as §1
[16] = AUClast in BALB/C mouse plasma at 50 mg/kg, ip by LC-MS/MS analysis; assay type: ADME, organism-based; conditions: in vivo; in short: as §2
[17] = system: A2780; assay: Antiproliferative activity against human A2780 cells harboring PI3KCA/PTEN mutant assessed as cell growth inhibition incubated for 96 hrs by SRB assay; assay type: functional
[18] = system: A549; assay: Antiproliferative activity against human A549 cells harboring AKT assessed as cell growth inhibition incubated for 96 hrs by SRB assay; assay type: functional
[19] = system: MDA-MB-468; assay: Antitumor activity against PTEN null human MDA-MB-468 cells xenografted female Ncr model assessed as T/C at 40 mg/kg, ip administered once a daily for 40 days relative to control; assay type: functional; conditions: time 40 day
[20] = AUClast in BALB/C mouse spleen at 2.5 mg/kg, iv by LC-MS/MS analysis; assay type: ADME, organism-based; in short: as §1
[21] = system: U-87 MG; assay: Inhibition of recombinant PI3K in human U-87MG cells assessed as phosphorylation of GSK3beta at Ser9 at 5 times of GI50 concentration within 15 mins treatment by immunoblot analysis; assay type: cell-based
[22] = system: U-87 MG; assay: Antitumor activity against PTEN null human U-87MG cells xenografted female Ncr model assessed as T/C at 70 mg/kg, ip administered once a daily for 14 days relative to control; assay type: functional, U-87MG ATCC; conditions: time 14 day
[23] = Drug metabolism in mouse microsomes incubated for 30 mins by LC-MS/MS analysis; assay type: ADME, Microsome; conditions: read-out: Drug metabolism
In short: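 Mouse or human microsomes incubated 30 min with inhibitor at 1 or 10 μmol/L. Metabolite detection by LC-MS/MS on an ion trap, with a 10–90% methanol gradient over 6 min and scan range 50–1,000 amu.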

[24] = Toxicity in human OVCAR-3 cells xenografted female Ncr model at 15 to 30 mg/kg, ip administered daily for 15 days; assay type: organism-based; conditions: in vivo, 360 h, dose 15-30 mg/kg, time 15 day
[25] = system: U-87 MG; assay: Antitumor activity against human U-87MG cells xenografted female Ncr model assessed as ratio of p-AKT Ser473/total AKT at 100 mg/kg, ip by 30 to 60 mins after dosing by electrochemiluminescent immunoassay relative to control; assay type: functional, U-87MG ATCC; conditions: time 30-60 min
[26] = system: HCT-116; assay: Antitumor activity against PIK3CA mutant human HCT-116 cells xenografted female Ncr model assessed as T/C at 30 mg/kg, ip administered once a daily for 14 days relative to control; assay type: functional; conditions: time 14 day
[27] = Volume of distribution at steady state in BALB/C mouse at 2.5 mg/kg, iv by LC-MS/MS analysis; assay type: ADME, organism-based; conditions: in vivo, read-out: Vdss; in short: as §1
[28] = AUClast in BALB/C mouse liver at 2.5 mg/kg, iv by LC-MS/MS analysis; assay type: ADME, organism-based; in short: as §1
[29] = system: MDA-MB-468; assay: Antitumor activity against PTEN null human MDA-MB-468 cells xenografted female Ncr model assessed as body weight loss at 30 mg/kg, ip administered once a daily for 14 days relative to control; conditions: time 14 day
[30] = system: HCT-116; assay: Antitumor activity against PIK3CA mutant human HCT-116 cells xenografted female Ncr model assessed as T/C at 30 mg/kg, ip administered once a daily for 21 days relative to control; assay type: functional; conditions: time 21 day
[31] = Inhibition of recombinant human PI3K in cricetulus griseus CHO cells expressing GFP-tagged AKT3 assessed as translocation to the plasma membrane following IGF-1 stimulation by fluorescence assay
In short: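 CHO cells expressing GFP-tagged AKT1, AKT2, AKT3 or PDK1, held in 0.05% serum with 0.1% BSA and stimulated with 100 nmol/L IGF-1. Plasma-membrane translocation was read by automated fluorescence imaging, with IC50 from concentration-response curves; Z' above 0.5.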

[32] = Volume of distribution in BALB/C mouse plasma at 2.5 mg/kg, iv by LC-MS/MS analysis; assay type: ADME, organism-based; in short: as §1

SMILES: Oc1cccc(-c2nc(N3CCOCC3)c3oc4ncccc4c3n2)c1 [PI-103]
- Tmax [1]: 4.98 min
- GI50 [2]: 690 nM
- Cmax [3]: 2.02 µM
- half-life [4]: 78 min
- T/C [5]: 43.3%
- Body weight loss [6]: <15%
- GI50 [7]: 60 nM
- half-life [8]: 54 min
- GI50 [9]: 100 nM
- inhibition [10]: Active
- Cmax [11]: 6.68 µM
- T/C [12]: 36%
- Tmax [13]: 4.98 min
- T/C [14]: 28%
- Cmax [15]: 4.17 µM
- AUClast [16]: 20.459 µM·h
- GI50 [17]: 500 nM
- GI50 [18]: 210 nM
- T/C [19]: 52.8%
- AUC(0-t) [20]: 0.406 µM·h
- inhibition [21]: Active
- T/C [22]: 45.8%
- metabolised at 0.5 h [23]: > 70%
- Activity [24]: Toxic
- Activity [25]: ~50%
- T/C [26]: 68%
- Vd [27]: 0.052 L
- AUC(0-t) [28]: 0.801 µM·h
- Body weight loss [29]: <15%
- T/C [30]: 98.6%
- IC50 [31]: 11 nM
- Vd [32]: 0.2 L
